Assay results collected from several papers.
Lines come from different studies, so protocols differ.
Target: Casein kinase I isoform gamma-2 (CSNK1G2, Homo sapiens, UniProt P78368)

| SMILES | test | conditions | quantity | value |
| --- | --- | --- | --- | --- |
| CC(C)(C)c1nc2c(s1)c1nc(N)ncc1c1ccc(NS(=O)(=O)c3c(F)cccc3F)c(F)c12 | enzyme activity, inhibitor, radiometric | 1 µM | remaining activity | 104% |
| NS(=O)(=O)c1cc(NC(=O)Cc2ccccc2)ccc1Oc1cccc(Cl)c1 | cell-free assay, competition with immobilised ligand | 1 µM | remaining binding | 100% |
| CNC(=O)c1cc(Oc2ccc(NC(=O)Nc3ccc(Cl)c(C(F)(F)F)c3)cc2)ccn1 | enzyme activity, inhibitor | 0.3 µM | inhibition | 5% |
| Nc1ncnc2occ(-c3ccc(NC(=O)Nc4cc(C(F)(F)F)ccc4F)cc3)c12 | cell-free assay, inhibitor | 20 µM | remaining signal | 6.8% |
| Cc1ccc(C(=O)Nc2ccc(CN3CCN(C)CC3)c(C(F)(F)F)c2)cc1C#Cc1cnc2cccnn12 | enzyme activity, inhibitor | 23.5 nM | remaining activity | 96% |
| O=C1NC(=O)c2cc(Nc3ccc(F)cc3)c(Nc3ccc(F)cc3)cc21 | cell-free assay | 0.5 µM | remaining signal | 97.5% |
| Cc1cnc(NC2CCOCC2)nc1-n1cnc(C(=O)NC(CN)c2cc(F)cc(Cl)c2)c1 (stereo not shown) | enzyme activity, inhibitor, radiometric | 1 µM | remaining activity | 53% |
| O=C(Nc1cnn(-c2csc(C(=O)NC3COC3)c2)c1)Nc1c(F)cccc1Cl | enzyme activity, inhibitor | 5 µM | remaining activity | 90.2% |
| CC(C)(O)[C@H]1CC[C@H](Nc2ccc3ncc(-c4cccc(C(F)(F)F)c4)n3n2)CC1 | enzyme activity, inhibitor | 1 µM | remaining activity | 96.1% |
| O=C(NCCCC1CCCCC1)c1ccc(CNC(=O)c2cnn(-c3ccccc3)c2C(F)(F)F)cc1 | cell-free assay, competition with immobilised ligand | 0.1 µM | remaining binding | 96% |
| CN1CC(Oc2cnc(C#N)cc2-c2ccn3nc(NC(=O)C4CC4)cc3c2)C1 | enzyme activity, inhibitor | 1 µM | inhibition | -2% |
| O=C1Nc2ccc(Cl)cc2C1=Cc1cc(Cl)c(O)c(Cl)c1 | cell-free assay | 0.5 µM | remaining signal | 83.5% |
| COc1cc(/C=C/C(=O)CC(=O)/C=C/c2ccc(O)c(OC)c2)ccc1O | enzyme activity, inhibitor | 1 µM | activity vs control | 77% |
| COc1cc(Nc2cnc(C#N)c(O[C@H](C)CN(C)C)n2)ncc1-c1cnn(C)c1 | enzyme activity, inhibitor, radiometric | 1 µM | remaining activity | 101% |
| C[C@H](NC(=O)c1cnc2n1[C@](C)(Cc1ccc(C#N)cc1)C(=O)N2c1cc(Cl)c(F)c(Cl)c1)C(=O)NC1(c2ccccn2)CC1 | cell-free assay, competition with immobilised ligand | 1 µM | remaining binding | 90% |
| COc1cc2ncnc(Nc3ccc(F)c(Cl)c3)c2cc1OCCCN1CCOCC1 | cell-free assay | 0.5 µM | remaining signal | 98.1% |
| C[C@@H]1CN(c2cc(-c3n[nH]c4ccc(OC5(C)CC5)cc34)ncn2)C[C@H](C)O1 | cell-free assay, competition with immobilised ligand | 0.1 µM | remaining binding | 100% |
| COc1cc2ncnc(Nc3ccc(Oc4ccccc4)cc3C)c2cc1OC | enzyme activity, inhibitor | 1 µM | inhibition | 5% |
| COc1ccc2cc(OCC3(C(=O)O)CN(C(=O)c4ccc(F)cc4)C3)ccc2c1 | cell-free assay, competition with immobilised ligand | 1 µM | remaining binding | 100% |
| COc1cc(Nc2c(C#N)cnc3cc(OCCCN4CCN(C)CC4)c(OC)cc23)c(Cl)cc1Cl | cell-free assay | 0.5 µM | remaining signal | 98.3% |
| COc1ccc2c(O[C@@H]3C[C@H]4C(=O)N[C@]5(C(=O)O)CC5/C=C\CCCCC[C@H](NC(=O)OC5CCCC5)C(=O)N4C3)cc(-c3csc(NC(=O)C(C)C)n3)nc2c1C (stereo partly shown) | cell-free assay, competition with immobilised ligand | 1 µM | remaining binding | 90% |
| CS(=O)(=O)Nc1cccc(-c2csc(NC(=O)CSc3nc4nccnc4c(=O)n3CCc3ccccc3)n2)c1 | enzyme activity, inhibitor | 10 µM | inhibition | 8% |
